Compound activity as filed in PubChem.
KCNK9 block: human KCNK9 channel inhibition. Q9NPC2. HEK293 KCNK9, FluxOR thallium flux fluorescence; stronger effect = lower value. B-score at 10 µM. 1.2% of 310,000 active. AID 488922;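 active = ratio B-score over 3 SD below the library mean, with starting fluorescence within 5 SD of its mean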;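 note: negative B-score means less thallium flux so channel inhibition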
KCNQ1 block: human KCNQ1 channel inhibition. CHO-K1 KCNQ1, FluxOR thallium flux fluorescence; stronger effect = higher value. B-score at 10 µM. 1.3% of 310,000 active. AID 2642;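 active = compounds whose thallium flux B-score, printed positive for inhibition, exceeds three library SD while starting fluorescence stays within three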;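 note: channel opened by potassium depolarization with thallium stimulus after 20 min compound exposure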
Target sequence (P51787 whole entry, looked up): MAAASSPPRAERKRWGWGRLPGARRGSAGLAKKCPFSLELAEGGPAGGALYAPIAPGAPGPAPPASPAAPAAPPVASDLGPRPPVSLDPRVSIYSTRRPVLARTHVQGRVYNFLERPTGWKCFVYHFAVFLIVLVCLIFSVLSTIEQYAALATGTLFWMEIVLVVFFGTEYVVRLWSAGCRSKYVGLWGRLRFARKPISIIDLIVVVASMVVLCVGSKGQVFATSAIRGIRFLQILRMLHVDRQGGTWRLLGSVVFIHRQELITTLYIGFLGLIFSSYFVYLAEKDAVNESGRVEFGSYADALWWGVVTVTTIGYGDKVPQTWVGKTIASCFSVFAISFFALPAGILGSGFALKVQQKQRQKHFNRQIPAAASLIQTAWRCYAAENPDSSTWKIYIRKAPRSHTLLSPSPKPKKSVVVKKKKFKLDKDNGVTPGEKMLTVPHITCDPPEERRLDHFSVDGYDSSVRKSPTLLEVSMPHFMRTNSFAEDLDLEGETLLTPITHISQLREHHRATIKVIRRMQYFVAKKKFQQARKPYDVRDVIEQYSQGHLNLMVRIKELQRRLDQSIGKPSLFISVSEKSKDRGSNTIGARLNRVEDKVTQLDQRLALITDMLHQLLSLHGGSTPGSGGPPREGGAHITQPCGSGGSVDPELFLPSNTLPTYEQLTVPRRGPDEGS
KCNQ1 act: potentiators or activators of human KCNQ1 potassium channel; CHO-K1 KCNQ1, thallium flux FluxOR fluorescence; stronger effect = higher value; 0.35% of 310,000 active; P51787; B-score at 10 µM;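 active = fluorescence ratio B-score, a plate-corrected score, at least three library SD, with initial intensity B-score within 5 SD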
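Material: CHO-K1 cells stably expressing KCNQ1. Medium: assay buffer for compound exposure, DMSO matched across wells. Reagent: K+/Tl+ depolarizing stimulus. Compound dosing: single-concentration screen. Times: 37 °C overnight plating, 90-min dark dye load, 20-min compound pretreatment. Technique: FluxOR Tl+ flux fluorescence.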
hERG rescue: shields human hERG channel from block by proarrhythmic agents; activation (rescue from dofetilide block), less the hit threshold, % at 10 µM; CHO-hERG, FluxOR thallium flux, dofetilide IC70 present; 0.51% of 310,000 active; Q12809;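 active = activation above the mean of controls blocked by dofetilide plus 5 SD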;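 note: thallium influx through hERG after potassium depolarization seen as dye fluorescence rise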
KCNK3 inh: human KCNK3 channel inhibition, primary screen; CHO-KCNK3 thallium flux, FluxOR fluorescence; stronger effect = lower value; B-score at 10 µM; 0.84% of 340,000 active; AID 602410;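 active = B-score under library mean minus 4 SD, starting fluorescence ratio at most library mean plus 5 SD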;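 note: more negative B-score means stronger inhibition of thallium flux through KCNK3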
Kir21 inh: inhibitors of mouse Kir2.1 inward-rectifier potassium channel. B-score at 10 µM. 0.85% of 310,000 active. AID 1672. HEK293-Kir2.1, FluxOR thallium flux fluorescence; stronger effect = lower value;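 active = fluorescence ratio B-score at or below minus 3 SD of library scores, with starting-brightness B-score within 2 SD, cut at about -4.2 in these data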;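 note: channel flux triggered by added potassium and thallium sulfate stimulus; B-score of peak minus minimum fluorescence over baseline after thallium stimulus; more negative B-score means stronger Kir2.1 block with less thallium influx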
Numbers without * were called inactive; i = inactive; nt = not tested or not shown. Sampled rows, rich in hits. Any-hit rate of the full collection: about 3.7%.

SMILES	KCNK9 block	KCNQ1 block	KCNQ1 act	hERG rescue	KCNK3 inh	Kir21 inh
S=C(NCc1ccc2[nH]c3c(c2c1)CCCC3)Nc1ccccc1	i	i	i	-8	i	0
CC1=C(C(=O)OC(C)C)C(c2ccc(Cl)cc2)n2c(s/c(=C\c3ccc(OCC(=O)O)cc3)c2=O)=N1 (stereo unspecified)	i	7*	i	-1	i	-2
COc1cccc(OCC(=O)NNC(=O)C(=O)Nc2cccc(C)c2)c1	i	i	21*	17*	i	-2
C[C@H](CO)N1C[C@H](C)[C@@H](CN(C)S(=O)(=O)c2ccccc2)Oc2ccc(NS(=O)(=O)c3ccccc3)cc2C1=O	nt	nt	nt	nt	i	nt
NC(N)=N/N=C/c1ccc(OCc2ccccc2)c(OCc2ccccc2)c1	i	6*	i	-18	i	0
O=[N+]([O-])c1ccc(O)c(-c2cc(C(F)(F)F)nc(-c3ccccc3)n2)c1	i	7*	i	-16	i	0.11
CCN1CCN(Cc2ccc(NC(=O)c3cc(NC(=O)c4cncc(-c5cccs5)c4)cc(OC)c3)cc2C(F)(F)F)CC1	i	8*	i	-27	nt	-0.03
COC(=O)C(CC(C)C)NC(=O)c1ccc([N+](=O)[O-])c(C)c1 (stereo unspecified)	i	i	i	4.6*	i	-0.55
CC1CCN(C(=O)CN2C(=O)NC(c3ccccc3)(c3ccccc3)C2=O)CC1	nt	nt	nt	nt	i	nt
C=C[C@@]1(C)CC(=O)[C@]2(O)[C@@]3(C)[C@@H](O)CCC(C)(C)[C@@H]3[C@H](O)[C@H](OC(C)=O)[C@@]2(C)O1	i	i	12*	-14	i	0.06
CN1CCN(S(=O)(=O)c2ccc(N3CCc4ccccc4C3)nc2)CC1	i	i	i	-6	i	-0.38
C/C=C(/C)C(=O)O[C@@H]1c2c(ccc3ccc(=O)oc23)O[C@@H]1C(C)(C)OC(=O)/C(C)=C\C	-7.1*	i	i	-8	i	0.54
CCc1ccc2c(CN3CCN(Cc4ccccc4)CC3)cc(=O)oc2c1	i	i	i	-18	i	-5.2*
O=C(OCCOCCN=C1NS(=O)(=O)c2ccccc21)c1ccc(F)cc1	i	i	i	-7	i	-1.8
CN1CCN(C(=S)c2cn(Cc3ccc(F)cc3)c3ccccc23)CC1	i	i	i	-11	i	0.12
Cc1ccc(O)c(C(=O)CC(=O)c2ccc(Cl)cc2)c1	i	i	i	5.7*	i	0.13
CC(=O)N1CCN(C2=NC(=O)/C(=C/c3ccc(OS(=O)(=O)c4ccccc4)cc3)S2)CC1	i	i	i	-10	i	-0.27
Cc1nn(Cc2ccccc2)c(C)c1C(=O)N1CCN(S(=O)(=O)/C=C/c2ccccc2)CC1	nt	nt	nt	nt	i	nt
O=C1Nc2cc(C(=O)NCCN3CCCCCC3)ccc2S/C1=C\c1ccccc1	i	i	i	-28	i	-4.9*
S=C(c1cn(Cc2ccccc2)c2ccccc12)N1CCOCC1	i	i	i	-2	i	-2.6
O=c1c2ccccc2[nH]c(=S)n1CCC1=CCCCC1	i	i	26*	11*	i	-0.69
COc1cc(NS(=O)(=O)c2ccc(OC)c(C)c2C)c(OC)cc1Cl	i	i	i	-5	i	-1.9
CCCC(=O)Nc1cccn(Cc2ccccc2Br)c1=O	i	i	i	-11	i	-1
CN(CC(=O)Nc1cccc(F)c1)C(=O)Cn1cnc2c1c(=O)n(C)c(=O)n2C	i	i	i	-8	i	0.54
CCn1nc(C)cc1-c1nnc(Sc2ncc([N+](=O)[O-])s2)n1C	i	11*	i	-26	i	-2.1
SMILES	KCNK9 block	KCNQ1 block	KCNQ1 act	hERG rescue	KCNK3 inh	Kir21 inh
CCn1c(COc2ccc(Cl)cc2)nnc1SCc1ccc(C#N)cc1	i	i	i	-6	i	-4.8*
O=C(N/N=C/C(Br)=C/c1ccccc1)c1ccccc1[N+](=O)[O-]	-6.9*	i	i	-7	i	-0.02
CN(/N=C/c1ccc(-c2ccc([N+](=O)[O-])cc2)o1)c1ccccc1	i	8*	i	-6	i	-1
CC[n+]1cccc(-c2nc3ccccc3s2)c1	i	i	i	-13	i	0
O=C(COC(=O)/C=C/c1ccc2c(c1)OCO2)NCc1ccccc1	nt	nt	nt	nt	i	nt
Cc1cccc(C)c1NC(=O)N1CCC(C(=O)c2ccc(F)cc2)CC1	i	i	i	-10	i	1.5
CCCCn1c(N)c(N(CCC(C)C)C(=O)c2ccc3c(c2)OCO3)c(=O)[nH]c1=O	i	i	i	-7	i	0.83
